Reference: ChEMBL document CHEMBL2169833, “Solubility-driven optimization of phosphodiesterase-4 inhibitors leading to a clinical candidate” (J Med Chem, 2012)
In brackets after ≈: the same amount, converted by molar mass.

Experiments:
Rattus norvegicus [1] = assay: (§1) Oral bioavailability in rat at 2.1 umol/kg; assay type: ADME, organism-based; conditions: in vivo
In short: (§2)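 Rat PK after iv and po dosing, some compounds given as the potassium or sodium salt. Vehicle was PBS or 25/75 PEG200/PBS. Dose matched formulation strength: iv 1.05, 2.1 or 4.2 μmol/kg; po 2.1 or 4.2 μmol/kg. For some compounds iv and po used the same dose (2.1 or 4.2 μmol/kg).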

[2] = Half life in rat at 2.1 umol/kg, po; assay type: ADME, organism-based; conditions: in vivo; in short: as §2
Rattus norvegicus [3] = assay: (§3) AUC total in rat at 2.1 umol/kg, po; assay type: ADME, organism-based, Plasma; conditions: in vivo; in short: as §2
[4] = Cmax in rat at 2.1 umol/kg, po; assay type: ADME, organism-based; parameters: dose 2.1 umol/kg, route oral; conditions: in vivo; in short: as §2
[5] = Volume of distribution at steady state in rat at 2.1 umol/kg, iv; assay type: ADME, organism-based; conditions: in vivo, read-out: Vdss; in short: as §2
[6] = as §1; assay type: ADME, organism-based; conditions: in vivo, 2.1 umol/kg; in short: as §2
[7] = as §3; assay type: ADME, organism-based, Plasma; conditions: plasma, 2.1 umol/kg; in short: as §2
[8] = Tmax in rat at 2.1 umol/kg, po; assay type: ADME, organism-based; conditions: in vivo; in short: as §2
[9] = Clearance in rat at 1.05 umol/kg, iv; assay type: ADME, organism-based; conditions: in vivo; in short: as §2
[10] = Volume of distribution at steady state in rat at 1.05 umol/kg, iv; assay type: ADME, organism-based; conditions: in vivo, read-out: Vdss; in short: as §2
[11] = Thermodynamic aqueous solubility of the compound at pH 6.8; assay type: physicochemical; conditions: buffer; for solubility thermodynamic: read-out: Therm_solubility
Phosphodiesterase 4 = Phosphodiesterase 4 (Homo sapiens, UniProt P27815+Q08499+Q07343+Q08493); assay: Inhibition of PDE4 in human PBMC assessed as inhibition of LPS-induced TNFalpha production incubated for 10 mins prior to LPS-challenge measured after 20 hrs by sandwich ELISA
In short: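 Human PBMC were isolated from normal donors by Ficoll−Hypaque and grown at 1 × 10⁶ cells/mL in RPMI1640 with 10% FCS. Compound was preincubated 10 min, then LPS added (10 ng/mL, stock added). Cells were incubated 20 h at 37 °C in 5% CO₂. Supernatant TNF-α was measured by sandwich ELISA at OD405 (sensitivity ~10 pg/mL). IC50 came from inhibition curves.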

[12] = target: 3',5'-cyclic-AMP phosphodiesterase 4D (Homo sapiens, UniProt Q08499); assay: Inhibition of human PDE4D-mediated [3H]CAMP hydrolysis after 30 to 60 mins by scintillation proximity assay
Chain of 3',5'-cyclic-AMP phosphodiesterase 4D (Q08499 whole entry): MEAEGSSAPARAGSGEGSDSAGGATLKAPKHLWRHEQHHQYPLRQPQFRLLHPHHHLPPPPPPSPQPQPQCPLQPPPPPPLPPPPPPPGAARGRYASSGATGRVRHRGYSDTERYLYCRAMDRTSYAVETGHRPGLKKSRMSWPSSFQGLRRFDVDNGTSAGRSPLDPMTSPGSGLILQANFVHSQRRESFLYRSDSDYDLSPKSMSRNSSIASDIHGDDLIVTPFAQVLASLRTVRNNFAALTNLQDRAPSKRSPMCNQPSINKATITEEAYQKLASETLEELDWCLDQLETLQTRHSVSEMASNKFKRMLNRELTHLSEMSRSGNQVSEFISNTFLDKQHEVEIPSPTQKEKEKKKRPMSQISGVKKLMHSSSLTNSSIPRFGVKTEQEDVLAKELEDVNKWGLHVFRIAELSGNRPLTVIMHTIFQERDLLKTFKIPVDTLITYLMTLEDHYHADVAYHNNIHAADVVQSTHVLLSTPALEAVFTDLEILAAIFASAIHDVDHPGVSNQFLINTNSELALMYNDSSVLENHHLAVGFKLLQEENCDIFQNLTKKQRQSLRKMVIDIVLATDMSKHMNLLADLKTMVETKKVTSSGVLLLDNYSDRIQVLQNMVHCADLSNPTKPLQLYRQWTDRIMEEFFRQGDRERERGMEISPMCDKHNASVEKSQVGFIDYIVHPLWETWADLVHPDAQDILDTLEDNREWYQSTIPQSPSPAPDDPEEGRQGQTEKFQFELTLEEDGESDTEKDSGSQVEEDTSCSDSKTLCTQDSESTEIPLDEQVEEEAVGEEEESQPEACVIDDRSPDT
In short: (§4)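 Enzyme was diluted in 10 mM Tris-HCl pH 7.5 with 1 mM EDTA to give 10–30% substrate hydrolysis. Substrate was [3H]-cAMP (0.1 μCi) with 1 μM cAMP. Inhibitors were tested at 10 concentrations with 1% DMSO, 30−60 min at room temperature, stopped with PDE SPA beads and counted. IC50 came from curves. Mean of ≥2 experiments in duplicate, SEM where n ≥ 3.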

[13] = target: 3',5'-cyclic-AMP phosphodiesterase 4B (Homo sapiens, UniProt Q07343); assay: Inhibition of human PDE4B-mediated [3H]CAMP hydrolysis after 30 to 60 mins by scintillation proximity assay; in short: as §4
Chain of 3',5'-cyclic-AMP phosphodiesterase 4B (Q07343 whole entry): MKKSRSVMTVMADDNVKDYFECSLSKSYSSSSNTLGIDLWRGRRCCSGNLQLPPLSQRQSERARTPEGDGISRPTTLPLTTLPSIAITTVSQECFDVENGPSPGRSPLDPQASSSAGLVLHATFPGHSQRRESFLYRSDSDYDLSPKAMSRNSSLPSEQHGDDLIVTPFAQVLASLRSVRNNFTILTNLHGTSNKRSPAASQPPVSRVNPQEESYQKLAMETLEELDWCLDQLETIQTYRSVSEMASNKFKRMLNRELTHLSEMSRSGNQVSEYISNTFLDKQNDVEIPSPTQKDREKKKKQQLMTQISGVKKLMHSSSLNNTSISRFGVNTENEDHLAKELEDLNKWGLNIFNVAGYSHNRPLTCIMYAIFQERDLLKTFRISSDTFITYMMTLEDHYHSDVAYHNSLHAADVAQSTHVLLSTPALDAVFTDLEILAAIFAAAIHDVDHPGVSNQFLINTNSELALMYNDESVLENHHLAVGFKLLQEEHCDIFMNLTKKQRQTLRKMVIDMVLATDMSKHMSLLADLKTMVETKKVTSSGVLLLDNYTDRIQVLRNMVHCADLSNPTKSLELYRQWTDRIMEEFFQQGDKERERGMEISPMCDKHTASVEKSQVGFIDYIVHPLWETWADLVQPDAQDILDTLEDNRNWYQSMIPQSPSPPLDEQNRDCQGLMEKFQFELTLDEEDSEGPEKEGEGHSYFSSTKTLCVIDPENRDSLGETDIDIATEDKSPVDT

[14] = target: 3',5'-cyclic-AMP phosphodiesterase 4A (Homo sapiens, UniProt P27815); assay: Inhibition of human PDE4A-mediated [3H]CAMP hydrolysis after 30 to 60 mins by scintillation proximity assay; in short: as §4
Chain of 3',5'-cyclic-AMP phosphodiesterase 4A (P27815 whole entry): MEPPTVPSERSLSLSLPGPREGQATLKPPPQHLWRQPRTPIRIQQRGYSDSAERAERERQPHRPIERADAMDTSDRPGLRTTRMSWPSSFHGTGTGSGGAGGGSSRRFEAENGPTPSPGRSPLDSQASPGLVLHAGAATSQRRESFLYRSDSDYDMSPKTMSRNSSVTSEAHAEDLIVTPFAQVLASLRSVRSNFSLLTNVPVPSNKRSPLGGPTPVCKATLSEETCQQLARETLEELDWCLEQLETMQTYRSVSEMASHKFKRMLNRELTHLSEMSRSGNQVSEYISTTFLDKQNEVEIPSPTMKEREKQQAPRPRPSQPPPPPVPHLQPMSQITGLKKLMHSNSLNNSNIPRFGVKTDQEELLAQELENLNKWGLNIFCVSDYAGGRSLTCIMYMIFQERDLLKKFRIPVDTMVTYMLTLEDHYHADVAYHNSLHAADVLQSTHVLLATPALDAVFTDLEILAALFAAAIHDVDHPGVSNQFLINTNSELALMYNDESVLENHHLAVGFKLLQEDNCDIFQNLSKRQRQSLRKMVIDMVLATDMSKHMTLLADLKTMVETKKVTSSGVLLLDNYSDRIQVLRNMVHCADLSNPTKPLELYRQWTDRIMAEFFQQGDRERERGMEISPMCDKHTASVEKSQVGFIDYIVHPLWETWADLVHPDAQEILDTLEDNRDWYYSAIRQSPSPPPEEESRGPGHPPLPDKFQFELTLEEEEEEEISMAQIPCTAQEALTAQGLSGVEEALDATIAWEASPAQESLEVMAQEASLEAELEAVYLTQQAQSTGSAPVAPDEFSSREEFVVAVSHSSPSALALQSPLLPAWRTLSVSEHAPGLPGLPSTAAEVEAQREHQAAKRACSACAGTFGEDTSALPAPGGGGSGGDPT

Rattus norvegicus [15] = assay: Oral bioavailability in rat at 4.2 umol/kg; assay type: ADME, organism-based; conditions: in vivo; in short: as §2
[16] = Half life in rat at 4.2 umol/kg, po; assay type: ADME, organism-based; conditions: in vivo; in short: as §2
Rattus norvegicus [17] = assay: AUC total in rat at 4.2 umol/kg, po; assay type: ADME, organism-based, Plasma; conditions: in vivo; in short: as §2
[18] = Tmax in rat at 4.2 umol/kg, po; assay type: ADME, organism-based; conditions: in vivo; in short: as §2

SMILES | half-life [2] [h] | Cmax [4] [µM] | AUC [7] [µM·h] | Tmax [8] [h] | clearance [9] [mL/min/kg] | Vd [10] [L/kg] | IC50 (Phosphodiesterase 4) [nM] | IC50 [12] [nM] | IC50 [13] [nM] | IC50 [14] [nM] | solubility thermodynamic [11] [µg/mL] | also measured
O=C([O-])C1CCN(c2cc3cccnc3c(-c3cccc(F)c3)n2)CC1.[Na+] | – | – | – | – | – | – | – | – | – | – | – | F (Rattus norvegicus [15]): 70%; half-life [16]: 17 h; AUC (Rattus norvegicus [17]): 3919 µM·min; Tmax [18]: 2.88 h; Vd [5]: 0.24 L/kg
CSc1cccc(-c2nc([C@H]3CC[C@H](C(=O)O)CC3)cc3cccnc23)c1 | – | – | – | – | – | – | 19 | 6 | 17 | 27 | 1100 (≈ 2910 µM) | –
O=C(O)C1CCN(c2cc3cccnc3c(-c3cccc(OC(F)(F)F)c3)n2)CC1 | – | – | – | – | – | – | – | 30 | 225 | 371 | 1950 (≈ 4670 µM) | –
O=C([O-])[C@H]1CC[C@H](c2cc3cccnc3c(-c3cccc(OC(F)(F)F)c3)n2)CC1.[K+] | 29 | 3.6 | 84 | 7.42 | 0.65 | 0.36 | – | – | – | – | – | bioavailability [6]: 107%
O=C(O)C1CCN(c2cc3cccnc3c(-c3cccc(Cl)c3)n2)CC1 | – | – | – | – | – | – | 541 | 30 | 187 | 364 | 140 (≈ 381 µM) | –
CSc1cccc(-c2nc(N3CCC(C(=O)O)CC3)cc3cccnc23)c1 | – | – | – | – | – | – | – | 51 | 1330 | 587 | 378 (≈ 996 µM) | –

Further lines, with some results ahead:

half-life [2] [h] | Cmax [4] [µM] | AUC [7] [µM·h] | Tmax [8] [h] | clearance [9] [mL/min/kg] | Vd [10] [L/kg] | IC50 (Phosphodiesterase 4) [nM] | IC50 [12] [nM] | IC50 [13] [nM] | IC50 [14] [nM] | solubility thermodynamic [11] [µg/mL] | SMILES | also measured
9 | 4.6 | – | – | – | – | – | – | – | – | – | O=C([O-])[C@H]1CC[C@H](c2cc3cccnc3c(-c3cccc(F)c3)n2)CC1.[K+] | F (Rattus norvegicus [1]): 52%; AUC (Rattus norvegicus [3]): 4408 µM·min; Vd [5]: 0.09 L/kg
7 | 4.49 | 54.4 | 2.88 | 0.98 | 0.25 | – | – | – | – | – | O=C([O-])C1CCN(c2cc3cccnc3c(-c3cccc(OC(F)(F)F)c3)n2)CC1.[Na+] | bioavailability [6]: 149%
– | – | – | – | – | – | 151 | 64 | 156 | 242 | – | COc1cccc(-c2nc([C@H]3CC[C@H](C(=O)O)CC3)cc3cccnc23)c1 | Therm_solubility [11]: 150 µg/mL
23 | 2.8 | 46.1 | 2.15 | 1.16 | 0.72 | 851 | 19 | 168 | 271 | > 4000 | N#Cc1cccc(-c2nc(N3CCC(C(=O)O)CC3)cc3cccnc23)c1 | F (Rattus norvegicus [1]): 158%
